Source: publication PMC7614804 (Journal of medicinal chemistry, 2022)

Legend:
Pa MurB [1] = biological target: T1, Pa MurB (Pseudomonas aeruginosa, UniProt Q9HZM7); assay: Surface plasmon resonance; type: binding
T1 sequence (Q9HZM7 1-339): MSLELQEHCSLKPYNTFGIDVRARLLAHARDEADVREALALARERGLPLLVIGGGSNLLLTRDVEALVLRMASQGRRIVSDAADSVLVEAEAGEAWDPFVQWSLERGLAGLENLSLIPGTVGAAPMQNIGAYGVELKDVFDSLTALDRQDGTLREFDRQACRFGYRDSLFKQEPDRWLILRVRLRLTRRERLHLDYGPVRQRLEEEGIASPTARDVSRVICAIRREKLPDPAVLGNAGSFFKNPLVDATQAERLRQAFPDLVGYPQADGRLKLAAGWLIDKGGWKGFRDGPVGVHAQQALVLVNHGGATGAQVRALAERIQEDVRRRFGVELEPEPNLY
In short: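 Pa MurB amine-coupled to a CM5 chip. Running buffer: 10 mM NaPO4 pH 7, 150 mM NaCl, 2% DMSO, 25 °C. Each test compound at 1 mM in running buffer was injected for 30 s at […], with 320 s dissociation. Each was run twice, in reverse orders, with solvent correction. Response units were compared visually with those of the initial pyrazole fragment hit.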

Pa MurB [2] = biological target: T1, Pa MurB; assay: Isothermal titration calorimetry; type: binding
In short: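 ITC at 25 °C. Pa MurB was dialysed overnight at 4 °C into 25 mM Tris-HCl pH 8.0, 150 mM NaCl; cell and syringe solutions were in the same buffer with 5% DMSO final. Usually 50 μM MurB with 3.0 mM fragment; some runs used 1.0 or 0.5 mM ligand or 200 μM MurB. A 0.4 μL first injection was discarded, then 28 × 1.5 μL every 120 s. One-site fit; LE = −(RTlnKd)/heavy atoms, in kcal/mol per heavy atom.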

[3] = Table 3, RU of fragment at 1 mM compared with RU of fragment 4, n = 2
[4] = Table 3, LE = –(RTlnKd)/(number of heavy atoms)
[5] = Table 4, RU of fragment at 1 mM compared with RU of fragment 4, n = 2
[6] = Table 4, LE = −(RTlnKd)/(number of heavy atoms)
[7] = Kd(μM) ITC, Table 4, 50 μM MurB, 3.0 mM fragment, fragment 41: 200 μM MurB
[8] = Table 5, RU of compound at 1.0 mM compared with RU of fragment 4, n = 2
[9] = Table 5, LE = −(RTlnKd)/(number of heavy atoms)
[10] = Table 6, RU of fragment at 1.0 mM compared with RU of fragment 4, n = 2
[11] = Table 6, LE = −(RTlnKd)/(number of heavy atoms)

Cc1c(C(=O)O)nnn1-c1ccccc1 [Fragment 19]
SPR RU>RUf4 1.0 mM (Pa MurB [1]; [3]): no
Kd (Pa MurB [2]; Kd(μM) ITC, Table 3, 50 μM MurB, 3.0 mM fragment): 877 ± 154 µM
LE (Pa MurB [2]; [4]): 0.28 kcal/mol per heavy atom

Cc1cc(C(=O)O)c(C)n1-c1ccccc1 [Fragment 20]
SPR RU>RUf4 1.0 mM (Pa MurB [1]; [3]): yes
LE (Pa MurB [2]; [4]): 0.34 kcal/mol per heavy atom

Cc1nc(C(=O)O)c(C)n1-c1ccccc1 [Fragment 21]
SPR RU>RUf4 1.0 mM (Pa MurB [1]; [3]): no

Cc1cc(C(=O)O)c(C(F)(F)F)n1-c1ccccc1 [Fragment 22]
SPR RU>RUf4 1.0 mM (Pa MurB [1]; [3]): yes
LE (Pa MurB [2]; [4]): 0.28 kcal/mol per heavy atom

Cc1c(C(=O)O)cc(CCO)n1-c1ccccc1 [Fragment 23]
Kd (Pa MurB [2]; Kd (ITC)): 208 ± 15 µM
LE (Pa MurB [2]; [4]): 0.28 kcal/mol per heavy atom

O=C(O)c1cnn(-c2ccccc2Cl)c1C(F)(F)F [Fragment 30]
SPR RU>RUf4 1.0 mM (Pa MurB [1]; [5]): yes
LE (Pa MurB [2]; [6]): 0.27 kcal/mol per heavy atom

O=C(O)c1cnn(-c2ccccc2Br)c1C(F)(F)F [Fragment 31]
SPR RU>RUf4 1.0 mM (Pa MurB [1]; [5]): yes
LE (Pa MurB [2]; [6]): 0.29 kcal/mol per heavy atom

Cc1ccccc1-n1ncc(C(=O)O)c1C(F)(F)F [Fragment 32]
SPR RU>RUf4 1.0 mM (Pa MurB [1]; [5]): yes
LE (Pa MurB [2]; [6]): 0.31 kcal/mol per heavy atom

COc1ccc(-n2ncc(C(=O)O)c2C(F)(F)F)cc1 [Fragment 35]
SPR RU>RUf4 1.0 mM (Pa MurB [1]; [5]): no

Cc1cc([N+](=O)[O-])ccc1-n1ncc(C(=O)O)c1C(F)(F)F [Fragment 36]
SPR RU>RUf4 1.0 mM (Pa MurB [1]; [5]): yes
Kd (Pa MurB [2]; [7]): 208 ± 28 µM
LE (Pa MurB [2]; [6]): 0.23 kcal/mol per heavy atom

Cc1cccc(-n2ncc(C(=O)O)c2C(F)(F)F)c1C [Fragment 38]
SPR RU>RUf4 1.0 mM (Pa MurB [1]; [5]): yes
Kd (Pa MurB [2]; [7]): 99 ± 7.2 µM
LE (Pa MurB [2]; [6]): 0.27 kcal/mol per heavy atom

Cc1ccc(-n2ncc(C(=O)O)c2C(F)(F)F)c(C)c1 [Fragment 39]
SPR RU>RUf4 1.0 mM (Pa MurB [1]; [5]): yes
Kd (Pa MurB [2]; [7]): 85.5 ± 8 µM
LE (Pa MurB [2]; [6]): 0.28 kcal/mol per heavy atom

Cc1ccc(C)c(-n2ncc(C(=O)O)c2C(F)(F)F)c1 [Fragment 40]
SPR RU>RUf4 1.0 mM (Pa MurB [1]; [5]): yes
LE (Pa MurB [2]; [6]): 0.26 kcal/mol per heavy atom

Cc1cccc(C)c1-n1ncc(C(=O)O)c1C(F)(F)F [Fragment 41]
LE (Pa MurB [2]; [6]): 0.31 kcal/mol per heavy atom

O=C(O)c1cnn(-c2c(Cl)cccc2Cl)c1C(F)(F)F [Fragment 42]
SPR RU>RUf4 1.0 mM (Pa MurB [1]; [5]): yes
Kd (Pa MurB [2]; [7]): 60.2 ± 4.4 µM
LE (Pa MurB [2]; [6]): 0.29 kcal/mol per heavy atom

O=C(O)c1cnn(-c2ccc(Cl)c(Cl)c2)c1C(F)(F)F [Fragment 43, 1-(3,4-Dichlorophenyl)-5-(trifluoromethyl)-1H-pyrazole-4-carboxylic Acid]
SPR RU>RUf4 1.0 mM (Pa MurB [1]; [5]): yes
LE (Pa MurB [2]; [6]): 0.31 kcal/mol per heavy atom

Cc1cc(Cl)c(Cl)cc1-n1ncc(C(=O)O)c1C(F)(F)F [Fragment 44]
SPR RU>RUf4 1.0 mM (Pa MurB [1]; [8]): yes
LE (Pa MurB [2]; [9]): 0.35 kcal/mol per heavy atom

Cc1c(-n2ncc(C(=O)O)c2C(F)(F)F)ccc(Cl)c1Cl [Fragment 45]
SPR RU>RUf4 1.0 mM (Pa MurB [1]; [8]): yes
LE (Pa MurB [2]; [9]): 0.32 kcal/mol per heavy atom

Cc1ccccc1-n1c(C)cc(C(=O)O)c1C [Fragment 46]
SPR RU>RUf4 1.0 mM (Pa MurB [1]; [8]): yes
LE (Pa MurB [2]; [9]): 0.34 kcal/mol per heavy atom

Cc1cccc(C)c1-n1c(C)cc(C(=O)O)c1C [Fragment 47]
SPR RU>RUf4 1.0 mM (Pa MurB [1]; [8]): no
LE (Pa MurB [2]; [9]): 0.32 kcal/mol per heavy atom

Cc1cc(C(=O)O)c(C)n1-c1ccc(Cl)c(Cl)c1 [Fragment 48]
SPR RU>RUf4 1.0 mM (Pa MurB [1]; [8]): no
LE (Pa MurB [2]; [9]): 0.33 kcal/mol per heavy atom

Cc1cc(C(=O)O)c(C)n1-c1cccc(Cl)c1 [Fragment 49]
SPR RU>RUf4 1.0 mM (Pa MurB [1]; [8]): yes

Cc1cc(C(=O)O)c(C)n1-c1ccc(Cl)cc1 [Fragment 50]
SPR RU>RUf4 1.0 mM (Pa MurB [1]; [8]): no

Cc1cc(Cl)c(Cl)cc1-n1c(C)cc(C(=O)O)c1C [Fragment 51]
LE (Pa MurB [2]; [9]): 0.33 kcal/mol per heavy atom

Cc1c(-n2c(C)cc(C(=O)O)c2C)ccc(Cl)c1Cl [Fragment 52]
LE (Pa MurB [2]; [9]): 0.33 kcal/mol per heavy atom

Cc1ccccc1-n1c(C)cc(C(=O)O)c1C(F)(F)F [Fragment 53]
SPR RU>RUf4 1.0 mM (Pa MurB [1]; [8]): yes
LE (Pa MurB [2]; [9]): 0.30 kcal/mol per heavy atom

Cc1cc(Cl)c(Cl)cc1-n1c(C)cc(C(=O)O)c1C(F)(F)F [Fragment 54]
LE (Pa MurB [2]; [9]): 0.32 kcal/mol per heavy atom

Cc1c(-n2c(C)cc(C(=O)O)c2C(F)(F)F)ccc(Cl)c1Cl [Fragment 55]
SPR RU>RUf4 1.0 mM (Pa MurB [1]; [8]): yes
LE (Pa MurB [2]; [9]): 0.31 kcal/mol per heavy atom

CS(=O)(=O)NC(=O)c1cnn(-c2ccccc2)c1C(F)(F)F [Fragment 59]
SPR RU>RUf4 1.0 mM (Pa MurB [1]; [10]): no

O=C(NS(=O)(=O)c1ccccc1)c1cnn(-c2ccccc2)c1C(F)(F)F [Fragment 60]
SPR RU>RUf4 1.0 mM (Pa MurB [1]; [10]): yes
Kd (Pa MurB [2]; Kd (ITC)): 320 ± 60 µM
Kd (Pa MurB [2]; Kd(μM) ITC, Table 6, 50 μM Pa MurB, 3.0 mM fragment): 324 ± 59 µM
LE (Pa MurB [2]; [11]): 0.18 kcal/mol per heavy atom

Cc1cccc(C)c1-n1ncc(C(=O)NS(=O)(=O)c2ccccc2)c1C(F)(F)F [Fragment 62]
SPR RU>RUf4 1.0 mM (Pa MurB [1]; [10]): yes
LE (Pa MurB [2]; [11]): 0.22 kcal/mol per heavy atom

Cc1cc(Cl)c(Cl)cc1-n1ncc(C(=O)NS(=O)(=O)c2ccccc2)c1C(F)(F)F [Fragment 64]
LE (Pa MurB [2]; [11]): 0.22 kcal/mol per heavy atom
